Tests used:
B16 = test: Tested in vitro for cytotoxicity against B16 murine melanoma cells; format: functional, Mus musculus
How it was run: (§1)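 Clonogenic assay. Cells were suspended in unsupplemented medium at 2-30 000 cells/mL and exposed 2 h at 37 °C, 5% CO2 to 1-400 µM drug (final), with the top dose chosen to give >99% kill. Drug stocks were made in medium or ethanol. After washing, cells were plated at 2-3 dilutions. Colonies of ≥50 cells were stained with crystal violet at 8 days (B16) or 14 days (MCF-7). LC99 was taken by linear regression of log surviving fraction vs concentration.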

HT-29 [1] = test: Tested in vitro for cytotoxicity against HT-29 human colon carcinoma cells under aerobic condition; format: functional
How it was run: (§2)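 HT-29 colon cells were grown in α-MEM with 10% FBS and given a 4-h drug exposure under aerobic or hypoxic conditions in a clonogenic assay run in duplicate. The top dose was chosen to give >99% kill. LC99 (1% colony survival versus untreated controls) was taken by linear regression of log surviving fraction vs drug concentration.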

HT-29 [2] = test: Tested in vitro for cytotoxicity against HT-29 human colon carcinoma cells under hypoxic condition; format: functional; how it was run: as §2
MCF7-CP = test: Tested in vitro for cytotoxicity against MCF-7/CP 4-hydroperoxycyclophosphamide-resistant human breast cancer cells; format: functional; how it was run: as §1
MCF7 = test: Tested in vitro for cytotoxicity against MCF-7/WT wild-type human breast cancer cells; format: functional; how it was run: as §1
[3] = Ratio of lethal conc. under aerobic to hypoxic condition in HT-29 cells; format: functional
How it was run: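 HT-29 hypoxic selectivity. Aerobic and hypoxic LC99 values (concentration cutting clonogenic survival by 2 log units) come from the log-linear portion of each survival curve after 4-h drug treatment, assayed in duplicate. The ratio is aerobic LC99 over hypoxic LC99.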

Row | SMILES | LC99 (B16) [µM] | LC99 (HT-29 [1]) [µM] | LC99 (HT-29 [2]) [µM] | LC99 (MCF7-CP) [µM] | LC99 (MCF7) [µM] | Ratio [3]
1 | O=[N+]([O-])c1ccc(COP(=O)(N(CCCl)CCCl)N(CCCl)CCCl)o1 | 9.3 | 12 | 3.4 | 22 | 20 | 3.5
2 | O=P(OCc1ccco1)(N(CCCl)CCCl)N(CCCl)CCCl | 53 |  |  | 230 | 300 | 
3 | Cn1c(COP(=O)(N(CCBr)CCBr)N(CCBr)CCBr)ccc1[N+](=O)[O-] | 14 |  |  | 51 | 57 | 
4 | NP(=O)(OCc1cc(Br)c([N+](=O)[O-])s1)N(CCBr)CCBr (stereo not drawn) | 0.44 | 0.91 | 0.25 | 1.3 | 0.62 | 3.6
5 | CN(C)c1cc(COP(N)(=O)N(CCBr)CCBr)sc1[N+](=O)[O-] (stereo not drawn) | 52 | 180 | 8.9 | 110 | 88 | 20
6 | O=[N+]([O-])c1ccc(COP(=O)(N(CCBr)CCBr)N(CCBr)CCBr)o1 | 1.7 |  |  | 2.3 | 1.9 | 
7 | O=P1(N(CCCl)CCCl)NC(OO)CCO1 (stereo not drawn) [PERFOSFAMIDE] | 11 |  |  | 145 | 14 | 
8 | N#Cc1cc(COP(N)(=O)N(CCBr)CCBr)sc1[N+](=O)[O-] (stereo not drawn) | 0.45 | 0.62 | 0.22 | 0.24 | 0.11 | 2.8
9 | NC(=O)c1cc(COP(N)(=O)N(CCBr)CCBr)sc1[N+](=O)[O-] (stereo not drawn) | 1.4 | 0.73 | 0.33 | 1.5 | 1.6 | 2.2
10 | O=[N+]([O-])c1ccc(COP(=O)(N(CCCl)CCCl)N(CCCl)CCCl)s1 | 5.1 | 10.8 | 6.2 | 6.5 | 7.9 | 1.7
11 | Cn1c(COP(=O)(N(CCCl)CCCl)N(CCCl)CCCl)ccc1[N+](=O)[O-] | 70 |  |  | 245 | 205 | 
12 | O=P(OCc1cccs1)(N(CCCl)CCCl)N(CCCl)CCCl | 120 |  |  | 205 | 211 | 
13 | Cn1c([N+](=O)[O-])cnc1COP(=O)(N(CCCl)CCCl)N(CCCl)CCCl | 150 | >600 | 28 | >600 | >600 | >20
14 | O=[N+]([O-])c1ccc(COP(=O)(N(CCBr)CCBr)N(CCBr)CCBr)s1 | 1.1 |  |  | 1.9 | 2.4 | 

From ChEMBL document CHEMBL1133734, “Synthesis and evaluation of nitroheterocyclic phosphoramidates as hypoxia-selective alkylating agents” (2000)
